The record followed here is ChEMBL document CHEMBL1129623, “Effects of multidrug resistance (MDR1) P-glycoprotein expression levels and coordination metal on the cytotoxic potency of multidentate (N4O2) (ethylenediamine)bis[propyl(R-benzylimino)]metal(III) cations” (1996).

Test [1] relates to KB 3-1. Put plainly: Compound was tested for dependency on R-ENBPI Ga(III) complexs in human drug sensitive (KB-3-1)cells. In kind it is functional. A digest of the protocol: (§1)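 KB-3-1 cells were plated at 5000/well in 5% FBS medium and allowed 4 h to recover. Complexes were added in triplicate at concentrations up to 100 μM, then incubated 72 h at 37 °C, 5% CO2. Cells were TCA-fixed and stained with SRB, read at 490–450 nm, and expressed as % of vehicle control. A sigmoid fit with Smin constrained to zero gave LC50 and fit dependencies.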

Test [2] concerns KB 3-1. Nature of the test: Compound was tested for cytotoxic lethal concentration on R-ENBPI Al(III) complexs in human drug sensitive (KB-3-1)cells. The class given is functional. Particulars: read-out: LC50 (the source's name). In outline:
(§2)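 Parental KB-3-1 human epidermal carcinoma cells, no immunodetectable P-glycoprotein, 5000/well in 5% FBS medium, 4 h recovery. Complex was added in triplicate wells up to 100 μM, 72 h at 37 °C, 5% CO2. Cells were TCA-fixed and stained with 0.4% SRB, dye dissolved in 10 mM Tris, A490–450. LC50 was from a sigmoid fit of survival versus vehicle control, Smin constrained to zero.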

The subject of test [3] is KB 3-1. Nature of the test: Compound was tested for dependency on R-ENBPI In(III) complexs in human drug sensitive (KB-3-1)cells. The class given is functional. In outline:
as §1

Test [4] concerns KB. Put plainly: Compound was tested for dependency on R-ENBPI Ga(III) complex in […] (KB-8-5) cells. The class given is functional. A digest of the protocol: (§3)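 KB-8-5 multidrug-resistant cells were kept drug-free for 96 h, then plated at 5000/well in 5% FBS medium and allowed 4 h to recover. Complexes were added in triplicate up to 100 μM for 72 h at 37 °C. Survival was read by SRB staining (490–450 nm) relative to vehicle. LC50 came from a sigmoid fit with Smin fixed at zero, giving CV% and dependency statistics.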

In test [5] the test system is KB 3-1. Put plainly: Compound was tested for cytotoxic lethal concentration on R-ENBPI […] complexs in human drug sensitive (KB-3-1)cells parentheses value indicates SEM. The class given is functional. Particulars: read-out: LC50 (the source's name). In outline: as §2
Test [6] deals with KB 3-1. Put plainly: Compound was tested for cytotoxic lethal concentration on R-ENBPI In(III) complexs in human drug sensitive (KB-3-1)cells. parentheses value indicates SEM. Particulars: read-out: LC50 (the source's name). In kind it is functional. In outline:
as §2

For test [7], the system named is KB. Nature of the test: Compound was tested for coefficient of variation percent on R-ENBPI Fe(III) complex in multi drug resistant (KB-8-5) cells; NA=not applicable. Particulars: Homo sapiens. The class given is functional, cell-based. A digest of the protocol: as §3
Test [8] relates to KB 3-1. Nature of the test: (§4) Compound was tested for dependency on R-ENBPI Fe(III) complex in human drug sensitive (KB-3-1)cells. In kind it is functional. A digest of the protocol:
as §1

The test system of test [9] is KB. Nature of the test: Compound was tested for cytotoxic lethal concentration on R-ENBPI In(III) complex in multi drug resistant (KB-8-5)cells. Particulars: Homo sapiens, read-out: LC50 (the source's name). The class given is functional. In outline: (§5)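 KB-8-5 cells are colchicine-selected and express modest MDR1 P-glycoprotein. They were kept in drug-free medium for 96 h, then plated at 5000/well in 5% FBS medium and allowed 4 h recovery. Complex was added in triplicate up to 100 μM, with 72 h at 37 °C, 5% CO2. Read-out was SRB staining after TCA fixation, A490–450. LC50 came from a sigmoid fit (Smin=0) of survival relative to vehicle. Values ≥100 μM were not fitted.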

In test [10] the test system is KB. Nature of the test: Compound was tested for cytotoxic lethal concentration on R-ENBPI Ga(III) complex in multi drug resistant (KB-8-5)cells. The class given is functional. Particulars: Homo sapiens, read-out: LC50 (the source's name). In outline:
as §5

For test [11], the system named is KB. Put plainly: Compound was tested for dependency on R-ENBPI Al(III) complex in multi drug resistant (KB-8-5)cells. The class given is functional, Homo sapiens. A digest of the protocol:
as §3

Test [12] relates to KB. Put plainly: Compound was tested for dependency on R-ENBPI Fe(III) complex in multi drug resistant (KB-8-5) cells; NA=not applicable. The class given is functional, cell-based. Particulars: Homo sapiens. A digest of the protocol:
as §3

The test system of test [13] is KB 3-1. Put plainly: Compound was tested for dependency on R-ENBPI Al(III) complexs in human drug sensitive (KB-3-1)cells. In kind it is functional. In outline: as §1
The test system of test [14] is KB. Nature of the test: Compound was tested for dependency on R-ENBPI In(III) complex in multi drug resistant (KB-8-5)cells. In kind it is functional, Homo sapiens. In outline:
as §3

The subject of test [15] is KB. Put plainly: Compound was tested for cytotoxic lethal concentration on R-ENBPI Fe(III) complex in multi drug resistant (KB-8-5)cells. In kind it is functional. Particulars: Homo sapiens, read-out: LC50 (the source's name). In outline:
as §5

Test [16] relates to KB. Put plainly: Compound was tested for cytotoxic lethal concentration on R-ENBPI Al(III) complex in multi drug resistant (KB-8-5)cells. Particulars: Homo sapiens, read-out: LC50 (the source's name). The class given is functional. A digest of the protocol:
as §5

Test [17] deals with KB 3-1. The description is as §4. In kind it is functional. Particulars: read-out: LC50 (the source's name). In outline:
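Parameter dependency from the sigmoid fit S={(Smax−Smin)/[1+(C/LC50)^γ]}+Smin of KB-3-1 SRB survival data: 72 h exposure, triplicate wells, up to 100 μM, Smin constrained to zero. It is used to judge overparameterization of the fitted curve.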

The test system of test [18] is KB 3-1. Nature of the test: Compound was tested for cytotoxic lethal concentration on R-ENBPI Al(III) complexs in human drug sensitive (KB-3-1)cells. parentheses value indicates SEM. In kind it is functional. Particulars: read-out: LC50 (the source's name). A digest of the protocol: as §2
Test [19] relates to KB. Nature of the test: Compound was tested for coefficient of variation percent on R-ENBPI Ga(III) complex in multi drug resistant (KB-8-5) cells; NA=not applicable. Particulars: Homo sapiens. In kind it is functional, cell-based. In outline:
as §3

For test [20], the system named is KB. Nature of the test: Compound was tested for cytotoxic lethal concentration on R-ENBPI Ga(III) complex in multi drug resistant (KB-8-5) cells; NA=not applicable. In kind it is functional, cell-based. Particulars: Homo sapiens. In outline: as §5
Test [21] concerns KB. Nature of the test: Compound was tested for cytotoxic lethal concentration on R-ENBPI Fe(III) complex in multi drug resistant (KB-8-5) cells; NA=not applicable. In kind it is functional, cell-based. Particulars: Homo sapiens. A digest of the protocol:
as §5

For test [22], the system named is KB 3-1. Put plainly: Compound was tested for cytotoxic lethal concentration on R-ENBPI […] complexs in human drug sensitive (KB-3-1)cells. parentheses value indicates SEM. In kind it is functional. Particulars: read-out: LC50 (the source's name). In outline:
as §2

In test [23] the test system is KB. Nature of the test: Compound was tested for dependency on R-ENBPI Ga(III) complex in […] (KB-8-5) cells; NA=not applicable. In kind it is functional, cell-based. In outline: as §3
In test [24] the test system is KB. Put plainly: Compound was tested for dependency on R-ENBPI Al(III) complex in multi drug resistant (KB-8-5) cells; NA=not applicable. Particulars: Homo sapiens. In kind it is functional, cell-based. In outline:
as §3

The subject of test [25] is KB. Put plainly: Compound was tested for coefficient of variation percent on R-ENBPI Al(III) complex in multi drug resistant (KB-8-5) cells; NA=not applicable. Particulars: Homo sapiens. In kind it is functional, cell-based. In outline:
as §3

Active and inactive are the calls of the source. The rule behind the calls is not given here. Some results are limits rather than exact numbers.

Consider `COc1cccc(/C=N/CCCN2CCN(CCC/N=C/c3cccc(OC)c3O)C2c2cccc(OC)c2O)c1O`, for which the Dependency in test [1] worked out at 0.45; in [3] it was 0.41; in test [4], 0.39; in [8] it was 0.68; in test [11], 0.33; in test [13], 0.46. The same molecule showed a Dependency in [14] of 0.36. Besides, the CC50 is 11.4 µM in [2]; less than 42.6 µM in [5]; 16.6 µM in test [6]; 24.2 µM in [9]; less than 110 µM in [10]; more than 100 µM in [15]. The CC50 is less than 27.5 µM in [16] and 9 µM in test [17]. Besides, the CV result in test [7] was “inactive”. For the same molecule, in test [12], the Dependency result is “inactive”.
Turning to `COc1cc(O)c(/C=N/CCCN2CCN(CCC/N=C/c3c(O)cc(OC)cc3OC)C2c2c(O)cc(OC)cc2OC)c(OC)c1`, the Dependency in test [1] was determined as 0.34; in test [3], 0.38; in test [8], 0.23; in [13], 0.39; in [14], 0.38. The CC50 is less than 1.4 µM in test [18]; 63.8 µM in test [6]; 61.8 µM in test [9]; 3.7 µM in test [22]; more than 100 µM in test [16]; less than 1.1 µM in [17]. In addition, the CV result in test [7], in test [19] and in test [25] was “inactive” throughout. For the same molecule, the LC50 entry in [20] and in test [21] was “inactive” each time. Also, the Dependency entry in [12], in test [23] and in test [24] was “inactive” in each case.
